In ChEMBL document CHEMBL1122649, “3-Alkyl-2-aryl-3H-naphth[1,2-d]imidazoles, a novel class of nonacidic antiinflammatory agents” (J Med Chem, 1984):

How the values were obtained:
Type in all cases: functional
[1] = test system: Rattus norvegicus; assay: Antiinflammatory activity measured as the percentage inhibition of edema in carrageenan induced rat paw after peroral administration of 200 mg/kg of compound; conditions: route oral
Method in brief: (§1)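 Female Wistar rats (120–150 g), 10 per dose, dosed orally with an aqueous suspension in 0.5% methocel (10 mL/kg) 1 h before 0.05 mL of 1% carrageenin in saline was injected into the right hind paw aponeurosis. Paw volume was read plethysmographically at injection and 4 h later. Inhibition is given relative to vehicle controls. Screening dose 200 mg/kg; 100 mg/kg was tested when inhibition exceeded 30%. Student's t test.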

[2] = test system: Rattus norvegicus; assay: Antiinflammatory activity was measured as the percentage inhibition of edema in carrageenan induced rat paw after peroral administration of 100 mg/kg of compound; conditions: route oral; method in brief: as §1
[3] = species: Rattus norvegicus; assay: Compound was evaluated for its analgesic activity by Randall-Selitto test in comparison with that of Aspirine
Method in brief: (§2)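 Randall–Selitto pain threshold, measured on the inflamed right hind paw of male Wistar rats (170–200 g), 10 per dose. Edema was induced with 0.1 mL of 20% yeast suspension in saline. Oral dosing in 0.5% methocel (10 mL/kg), highest dose one-fifth of LD50, then scaling down through 100, 50, 20, 10, 5 and 2 mg/kg. Threshold read before dosing, then hourly for 6 h. Potency expressed relative to aspirin = 1.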

[4] = test system: Rattus norvegicus; assay: Compound was evaluated for its antiinflammatory activity in the cotton pellet induced granuloma(CPG) in normal rats at the dose 200 mg/kg p.o.; conditions: route oral
Method in brief: (§3)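 Male Wistar rats (150–180 g), 7 per group. Two sterile 50 mg cotton pellets were implanted subcutaneously in the interscapular region under ether. Oral dosing in 0.5% methocel (10 mL/kg) daily for 6 days, starting 6 h after surgery. Animals were killed 24 h after the last dose; pellets with granuloma were dried 24 h at 80 °C. Percent inhibition versus vehicle controls.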

[5] = species: Rattus norvegicus; assay: Compound was evaluated for its antipyretic activity by antipyresis effect in comparison with that of Aspirin.
Method in brief: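 Male Sprague-Dawley rats (120–150 g), 6 per dose, starved 18 h and kept at 24 °C; rats above 38 °C were excluded. Fever was induced by subcutaneous 1 mL of filtered 5% peptone preincubated 48 h at 37 °C. Oral doses as in the analgesic test (top dose one-fifth of LD50, stepping down). Rectal thermocouple readings from 4 h after injection, then hourly for 4 h. Activity relative to aspirin = 1.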

[6] = test system: Rattus norvegicus; assay: (§4) Compound was evaluated for its antiinflammatory activity by adjuvant-induced polyarthritis test in rats at a dosage of 200 mg/kg administered orally; parameters: unit not given beside the values; conditions: route oral
Method in brief: (§5)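 Female Wistar rats (130–150 g), 8 per dose. Killed Mycobacterium butyricum (0.6 mg in 0.1 mL mineral oil) was injected into the right hind plantar aponeurosis. Oral dosing in 0.5% methocel, once daily, curative scheme from day 14 to day 27. Read-outs: percent change in hind-paw volume versus controls; Newbould 0–4 lesion scores for front paws, tail and ears; plasma inflammation units by nephelometric turbidity before and after 30 min at 56 °C on day 27.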

[7] = test system: Rattus norvegicus; assay: Compound was evaluated for its gastroulcerogenic effect in rats at a peroral dose of 200 mg/kg, P<0.05.; conditions: route oral
[8] = test system: Rattus norvegicus; assay: as §4; conditions: route oral; method in brief: as §5
[9] = species: Rattus norvegicus; assay: Compound was evaluated for its gastroulcerogenic effect with respect to treated and control groups. Treated and control groups are not statistically different when the index is <1; P<0.05.
[10] = species: Rattus norvegicus; assay: Compound was evaluated for its analgesic activity by Randall-Selitto test in comparison with that of Aspirin; method in brief: as §2
[11] = test system: Rattus norvegicus; assay: Compound was evaluated for its antiinflammatory activity in the cotton pellet induced granuloma (CPG) in normal rats at the dose 200 mg/kg p.o.; conditions: route oral; method in brief: as §3
[12] = test system: Rattus norvegicus; assay: Compound was evaluated for its gastroulcerogenic effect in rats at a peroral dose of 200 mg/kg; conditions: route oral
[13] = test system: Rattus norvegicus; assay: (§6) Compound was evaluated for its antiinflammatory activity by adjuvant-induced polyarthritis test in rats at a dosage of 100 mg/kg administered orally; parameters: unit not given beside the values; conditions: route oral; method in brief: as §5
[14] = test system: Rattus norvegicus; assay: as §6; conditions: route oral; method in brief: as §5
[15] = test system: Rattus norvegicus; assay: Compound was evaluated for its antiinflammatory activity in the cotton pellet induced granuloma(CPG) in normal rats at the dose 100 mg/kg p.o.; conditions: route oral; method in brief: as §3
[16] = test system: Rattus norvegicus; assay: Compound was evaluated for its antiinflammatory activity in the cotton pellet induced granuloma(CPG) in normal rats at the dose 50 mg/kg p.o.; conditions: route oral; method in brief: as §3
[17] = test system: Rattus norvegicus; assay: Compound was evaluated for its antiinflammatory activity by adjuvant-induced polyarthritis test in rats at a dosage of 50 mg/kg administered orally; conditions: route oral; method in brief: as §5

SMILES	inhibition in vivo at 200 mg/kg [1] [%]	inhibition in vivo at 100 mg/kg [2] [%]	Activity [3]	Activity [5]	further results
COc1cccc(-c2nc3c4ccccc4ccc3n2C)c1	21				
COc1ccc(-c2nc3c4ccccc4ccc3n2CCO)cc1	11				
CC(C)Oc1ccc(-c2nc3c4ccccc4ccc3n2C)cc1	31	25			
CCn1c(-c2ccc(OC)cc2)nc2c3ccccc3ccc21	52	49	1.1	2.9	inhibition in vivo at 200 mg/kg [4]: 31%; Mean volume of hind paws [6]: 21; Ulcerogenic index [7]: 0.09; Arthritis scores [8]: 21; Inflammation units [8]: 35
Cn1c(-c2ccc(Cl)cc2)nc2c3ccccc3ccc21	21				
Cn1c(-c2ccc(O)cc2)nc2c3ccccc3ccc21	4				
COc1ccc(-c2nc3c4ccccc4ccc3n2C(C)(C)C)cc1	19				
Cn1c(-c2ccccc2O)nc2c3ccccc3ccc21	1				
Cn1c(-c2ccccc2)nc2c3ccccc3ccc21	42	37	0.9	9.1	Ulcerogenic index [9]: 0.33; inhibition in vivo at 200 mg/kg [4]: 24%
COc1ccc(-c2nc3c4ccccc4ccc3n2C)cc1	53	41		1	Activity [10]: 1.2; inhibition in vivo at 200 mg/kg [11]: 40%; Mean volume of hind paws [6]: 33; Ulcerogenic index [7]: 0.31; Arthritis scores [8]: 40; Inflammation units [8]: 46
Cn1c(-c2ccc[nH]2)nc2c3ccccc3ccc21	1				
Cn1c(-c2cccs2)nc2c3ccccc3ccc21	40	31	1	0.9	inhibition in vivo at 200 mg/kg [4]: 31%; Ulcerogenic index [12]: 0.12; Mean volume of hind paws [6]: 23; Arthritis scores [8]: 24; Inflammation units [8]: 18
COc1ccc(-c2nc3c4ccccc4ccc3n2C)cc1C	35	24			
Cc1ccc(-c2nc3c4ccccc4ccc3n2C)cc1	21				
COc1ccc(-c2nc3c(ccc4ccccc43)[nH]2)cc1	10				
Cc1cc(-c2nc3c4ccccc4ccc3n2C)ccc1N(C)C	69	64	2.8	10.5	Mean volume of hind paws [13]: 42; Ulcerogenic index [12]: 0.21; Arthritis scores [14]: 69; Inflammation units [14]: 84; inhibition in vivo at 100 mg/kg [15]: 38%
Cl.Cn1c(-c2ccccn2)nc2c3ccccc3ccc21	24				
C=Cn1c(-c2ccc(OC)cc2)nc2c3ccccc3ccc21	58	48	1.1	6.9	inhibition in vivo at 200 mg/kg [4]: 31%; Mean volume of hind paws [13]: 34; Ulcerogenic index [12]: 0.3; Arthritis scores [14]: 39; Inflammation units [14]: 61
Cn1c(-c2ccncc2)nc2c3ccccc3ccc21	63	44	2.4	1.4	inhibition in vivo at 200 mg/kg [4]: 33%; Ulcerogenic index [12]: 0.31; Mean volume of hind paws [6]: 20; Arthritis scores [8]: 10; Inflammation units [8]: 3
CCCCC1C(=O)N(c2ccccc2)N(c2ccccc2)C1=O [PHENYLBUTAZONE]			6.5	4	inhibition in vivo at 50 mg/kg [16]: 38%; Ulcerogenic index [7]: 1.4; Arthritis scores [17]: 58; Inflammation units [17]: 68; Mean volume of hind paws [17]: 45
COc1ccc(-c2nc3c4ccccc4ccc3n2CC(C)C)cc1	30				
